PGE2 EP2 inh = EP2 receptor (human) inhibition | C6 glioma cells expressing human EP2, cAMP TR-FRET; cells stimulated with saturating PGE2 | inhibition, % at 25 µM | 260,000 compounds, 0.52% hits | AID 1422;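 active means percent inhibition above 40 after rounding to a whole number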;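 further: rat C6 glioma host cells with rolipram phosphodiesterase inhibitor present; the protocol text gives 20 µM as final concentration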
T cell HTS = modulates CD8 T cell binding to vesicles. 2C CD8+ T cell-vesicle binding, flow cytometry; hits give low values. response (vesicle binding), % at 7 µM. 330,000 compounds, 0.068% hits. AID 2052;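 active means response, share of CD8 T cells binding vesicles, and their 90th percentile fluorescence all below set limits, cut at about 80% in these data, passing the limit was not always enough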;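 further: values below 100% mean blocked vesicle binding to the CD8+ T cells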
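material = purified 2C TCR transgenic mouse naive CD8+ T cells | controls = Unloaded micro-vesicles (low), QL9 vesicles with 0.7% DMSO (high) | detection = cytometric PE anti-B7-1 and Alexa647 anti-CD8 signals after 1% paraformaldehyde fixation | incubation = binding step 1.5 h, 37 °C, antibody labelling 20 min, ice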
EP2 mod = modulators of human EP2 prostaglandin E2 receptor | 260,000 compounds, 0.83% hits | P43116 | induction, % at 25 µM | EP2-expressing cells, cAMP HTRF FRET, PGE2 co-stimulation;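 active means compounds whose cAMP rise, as percent of the full-agonist control response, exceeds 60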;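 further: rat C6 glioma line stably carrying human EP2 under a CMV promoter; the protocol text gives 20 µM as final concentration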
MC4R antagonist = antagonists of human melanocortin 4 receptor (MC4R); P32245; MC4R-expressing cells, MTII-stimulated cAMP, LANCE TR-FRET; AID 540295; inhibition, % at 6.5 µM; 360,000 compounds, 0.48% hits;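 active means inhibition above its plate's cutoff, the mean of tested wells on that plate plus 3 SD, cut at about 29% in these data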
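Material: U2OS-MC4R stable cell line | Reagent: Melanotan II challenge after compound preincubation | Doses: One concentration, 6.5 µM nominal | Incubation: 30-min compound preincubation, 1-h Melanotan II challenge, 1-h detection, room temperature | Signal: TR-FRET cAMP assay | Replicates: One well per compound, no replicates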
MC4R barr agon = activates human MC4R beta-arrestin recruitment | P32245 | U2OS MC4R beta-arrestin complementation, luminescence; percent of melanotan II response, DMSO zero | activation, % at 8.9 µM | 360,000 compounds, 0.98% hits;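 active means activation above a per-plate cutoff, the mean activation of sample wells on that plate plus 3 SD, cut at about 8% in these data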
Exocytosis inh = blocks lytic granule exocytosis. TALL-104 LAMP-1 surface exposure, flow cytometry; cells stimulated with thapsigargin and PMA. inhibition, % at 10 µM. 360,000 compounds, 0.66% hits;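 active means inhibition above about 55%, limit read from the data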
MC4R barr conf = human MC4R beta-arrestin agonism confirmation. shares compounds with MC4R barr agon. U2OS MC4R beta-arrestin recruitment, luminescence; scaled DMSO 0%, Melanotan II 100%. activation, % at 8.9 µM. 2,400 compounds, 31% hits. AID 602192;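 active means mean activation across replicates above the hit cutoff set in the earlier primary screen, cut at about 8% in these data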
MOR-DOR barr ag = OPRM1-OPRD1 heterodimer agonism counter-screen. activation, % at 9.2 µM. AID 602194. U2OS PathHunter beta-arrestin, beta-gal luminescence; percent of deltorphin B response, DMSO zero. 2,400 compounds, 5.8% hits. shares compounds with MC4R barr agon;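 active means mean activation across replicates exceeds the hit threshold derived in the earlier primary screen, cut at about 18% in these data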
Target sequence (P35372 whole entry, looked up): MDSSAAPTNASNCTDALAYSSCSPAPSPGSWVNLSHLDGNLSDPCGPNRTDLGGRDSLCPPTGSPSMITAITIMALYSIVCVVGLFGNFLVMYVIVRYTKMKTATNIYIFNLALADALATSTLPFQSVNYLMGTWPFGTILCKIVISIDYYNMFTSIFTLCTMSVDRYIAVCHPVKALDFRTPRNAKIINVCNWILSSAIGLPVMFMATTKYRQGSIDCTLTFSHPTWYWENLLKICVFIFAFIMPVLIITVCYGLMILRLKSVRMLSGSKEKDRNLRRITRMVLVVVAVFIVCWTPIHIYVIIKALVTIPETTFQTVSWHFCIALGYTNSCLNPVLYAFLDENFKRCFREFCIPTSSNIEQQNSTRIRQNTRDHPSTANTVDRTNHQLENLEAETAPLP
Target sequence (P41143 whole entry, looked up): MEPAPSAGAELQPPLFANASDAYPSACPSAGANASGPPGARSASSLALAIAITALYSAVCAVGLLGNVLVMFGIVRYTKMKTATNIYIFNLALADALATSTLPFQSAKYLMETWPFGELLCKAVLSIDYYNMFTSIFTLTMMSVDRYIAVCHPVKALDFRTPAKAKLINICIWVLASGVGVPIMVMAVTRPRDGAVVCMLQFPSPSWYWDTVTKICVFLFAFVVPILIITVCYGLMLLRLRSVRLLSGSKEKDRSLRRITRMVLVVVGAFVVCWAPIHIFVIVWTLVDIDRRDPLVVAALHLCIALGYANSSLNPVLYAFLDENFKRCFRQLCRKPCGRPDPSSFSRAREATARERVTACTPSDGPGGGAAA
Numbers stand for hits; i = inactive; nt = no result shown. An excerpt weighted towards active compounds, which were near 2.6% of everything screened.

SMILES	PGE2 EP2 inh	T cell HTS	EP2 mod	MC4R antagonist	MC4R barr agon	Exocytosis inh	MC4R barr conf	MOR-DOR barr ag
Cc1ccc(-c2csc(NC(=O)CSc3ncn(-c4ccccc4)n3)n2)cc1	i	i	i	i	11	i	i	i
O=C(COC(=O)/C=C/c1ccc([N+](=O)[O-])cc1)NC(=O)NC1CCCCC1	nt	i	nt	i	19	i	i	i
O=C(Nc1cccc(O)c1)c1ccccc1[N+](=O)[O-]	i	i	i	i	i	i	nt	nt
Cc1cn(CC(C)C)c(=O)n(-c2ccccc2)c1=O	nt	nt	nt	i	i	i	nt	nt
Cc1cccc(C)c1NC(=O)COC(=O)c1c2c(nc3ccccc13)/C(=C\c1ccc3c(c1)OCO3)CCC2	i	i	i	i	i	i	nt	nt
CC1CCN(c2nc3c(c(=O)[nH]2)CCN(Cc2ccc(Cl)cc2)C3)CC1	nt	nt	i	nt	nt	nt	nt	nt
O=C(Nc1nnc(CCc2ccccc2)s1)c1cccc(F)c1	nt	i	nt	i	14	i	i	i
CC(C)Oc1ccc(C(=O)Nc2ccc(NC(=O)c3ccco3)c(Cl)c2)cc1	i	i	i	i	i	i	nt	nt
S=c1[nH]nc(-c2cc(-c3ccccc3)n[nH]2)n1/N=C/c1c(Cl)cccc1Cl	i	i	i	i	i	i	nt	nt
COc1ccc2oc(C(=O)OCC(=O)NCc3ccccc3OC)c(C)c2c1	nt	i	nt	i	21.0	i	i	i
COC(=O)Cn1c(=NC(=O)c2ccc(OC)cc2)sc2cc(OC)ccc21	i	i	i	i	i	i	nt	nt
O=S1(=O)CC(N2CCCCC2)CN1Cc1cn(Cc2ccccc2)nn1 (stereo not drawn)	nt	nt	nt	nt	nt	i	nt	nt
Cc1ccc(C(=O)CCC(=O)N2CCN(c3ccccc3O)CC2)cc1	nt	i	nt	i	i	i	nt	nt
Cc1ccccc1OCc1nc(-c2ccc(NC(=O)c3cccs3)cc2)no1	i	i	i	i	16	i	i	i
O=C(/C=C/c1ccc(Br)o1)NC(c1ccccc1)c1ccccc1	i	i	i	i	i	i	nt	nt
CCOc1ccccc1N1CCN(Cc2cn[nH]c2-c2ccc(F)cc2)CC1	i	i	i	i	i	i	nt	nt
CS(=O)(=O)N(CC(=O)N1CCCCCC1)Cc1ccc(Cl)cc1	i	i	i	i	i	i	nt	nt
c1ccc(-c2csc(Nc3nc(N4CCOCC4)nc(N4CCOCC4)n3)n2)cc1	i	i	i	i	14.1	i	11.1	i
Nc1nc(SCc2ccccc2[N+](=O)[O-])c2ncn(Cc3ccccc3)c2n1	nt	nt	nt	i	i	i	nt	nt
CCN1/C(=C/c2ccc3cc(C)cc(C)c3[n+]2CC)Sc2cc(C)ccc21	110.2	nt	i	i	45.0	76.8	87.1	i
CC1(C)Cc2c(sc(NC(=O)c3ccco3)c2C#N)C(C)(C)N1	i	i	nt	nt	nt	nt	nt	nt
Cc1ccc(-c2cc(C)nc3ncnn23)cc1	i	i	i	i	i	i	nt	nt
S=c1[nH]nc(-c2cc(-c3ccccc3)n[nH]2)n1/N=C/c1ccc(Br)s1	i	i	i	i	33	i	i	i
COc1ccc(C(=O)Nc2nnc(Cc3ccccc3)s2)c(OC)c1	i	i	i	i	15	i	i	i
COc1ccc2cc3cc(C(=O)Nc4ccc5c(c4)OCCO5)oc3nc2c1	i	i	i	i	43	i	i	i
SMILES	PGE2 EP2 inh	T cell HTS	EP2 mod	MC4R antagonist	MC4R barr agon	Exocytosis inh	MC4R barr conf	MOR-DOR barr ag
CC(C)(C)NC(=O)C(c1cccc2ccccc12)n1c(=O)c(-c2ccco2)nc2ccccc21 (stereo not drawn)	nt	nt	nt	nt	nt	i	nt	nt
CC1=CC(=C(C#N)C#N)C=C(C)N1CCC(C)C	i	i	i	i	i	i	nt	nt
CCCCNS(=O)(=O)c1ccc(NC(=O)C2c3ccccc3Oc3ccccc32)cc1	i	i	i	i	13.4	i	12.8	i
NNC(=O)c1ccc(OCC2CC(c3ccc(Cl)cc3)=NO2)cc1 (stereo not drawn)	i	i	i	i	12	i	i	i
CCOCCCN(Cc1ccco1)C(=O)c1cc2c(=O)[nH]c3ccc(C)cc3c2s1	i	i	i	i	10.7	i	18.0	i
C/C(=N/NC(=O)Nc1ccccc1)c1ccc(C)cc1	i	i	i	i	11	i	i	i
CCN(c1ccc(Cl)cc1)S(=O)(=O)c1nnc(NC(=O)C(C)C)s1	nt	i	nt	i	10.1	i	i	i
CC(C)c1ccc(/C=C/C(=O)Nc2nc3ccc([N+](=O)[O-])cc3s2)cc1	i	i	i	i	22	i	i	i
Cc1cc(-n2c(C)cc(C(=O)CSc3nnc4sc5ccccc5n34)c2C)no1	i	i	i	i	i	i	nt	nt
Cn1c(NCC(O)c2ccccc2)nc2c1c(=O)n(Cc1ccc(Cl)cc1)c(=O)n2C (stereo not drawn)	i	i	i	i	i	i	nt	nt
CC(=O)Nc1ccc(S(=O)(=O)Nc2cc(C)c(-n3nc4ccccc4n3)cc2O)cc1	i	i	i	i	11	i	i	i
CC(C)(C)NC(=O)CN(C(=O)CCC(=O)Nc1nccs1)c1ccccc1F	nt	nt	nt	i	11.8	i	i	i
O=C(Cc1c(F)cccc1Cl)Nc1nncs1	i	nt	i	nt	nt	nt	nt	nt
Clc1ccc(-c2nc3ccncc3[nH]2)cc1	i	i	i	i	i	i	nt	nt
Cc1ccc(S(=O)(=O)N(C)Cc2ccc(C(=O)N/N=C/c3ccc(OC(F)F)cc3)cc2)cc1	i	i	i	i	24.9	i	i	i
CCOC(=O)c1[nH]c2ccc(OC)cc2c1NC(=O)c1ccc2c(c1)OCO2	i	i	i	i	i	i	nt	nt
COc1cc(C(=O)OCC(=O)NC(=O)NCc2ccccc2)ccc1OC(F)F	nt	i	nt	i	9.7	i	i	i
COc1cccc(-c2noc(-c3ccc4c(c3)OCO4)n2)c1	i	i	i	i	11	i	i	i
Cc1noc(C)c1CSc1nc2sc(C)c(C)c2c(=O)n1-c1ccccc1	i	i	i	i	11.3	i	i	i
O=C(Cc1ccccc1[N+](=O)[O-])Nc1ccccc1C(=O)N1CCCC1	i	i	i	i	i	i	nt	nt
O=C(Nc1nc(-c2ccc(F)c(F)c2)cs1)Nc1ccc(F)cc1F	nt	i	nt	i	10	i	i	i
COc1cc(NC(=O)c2cc3ccccc3o2)c(OC)cc1Cl	i	i	i	i	13	i	i	i

Screening results deposited in PubChem BioAssay by several laboratories.
